# Assay results reported in ChEMBL document CHEMBL5223167, “Synthesis of Novel Kidney-Type Glutaminase Allosteric Inhibitors Targeting the Critical Lys-320 Residue” (ACS Med Chem Lett, 2023).
# Calls of active or inactive are those of the source. The calls are words filed in the database; no cut-off is given here.
# Legend:
# [1] = Stability of compound; type: physicochemical
# [2] = biological target: Glutamate dehydrogenase 1, mitochondrial (Bos taurus) (UniProt P00366); assay: Inhibition of bovine GDH using glutamate as substrate preincubated for 0.5 hrs followed by substrate addition and further incubated for 1 hr in presence of NADP+ by EZMTT reagent based assay
# Chain of Glutamate dehydrogenase 1, mitochondrial (Bos taurus) (P00366 whole entry): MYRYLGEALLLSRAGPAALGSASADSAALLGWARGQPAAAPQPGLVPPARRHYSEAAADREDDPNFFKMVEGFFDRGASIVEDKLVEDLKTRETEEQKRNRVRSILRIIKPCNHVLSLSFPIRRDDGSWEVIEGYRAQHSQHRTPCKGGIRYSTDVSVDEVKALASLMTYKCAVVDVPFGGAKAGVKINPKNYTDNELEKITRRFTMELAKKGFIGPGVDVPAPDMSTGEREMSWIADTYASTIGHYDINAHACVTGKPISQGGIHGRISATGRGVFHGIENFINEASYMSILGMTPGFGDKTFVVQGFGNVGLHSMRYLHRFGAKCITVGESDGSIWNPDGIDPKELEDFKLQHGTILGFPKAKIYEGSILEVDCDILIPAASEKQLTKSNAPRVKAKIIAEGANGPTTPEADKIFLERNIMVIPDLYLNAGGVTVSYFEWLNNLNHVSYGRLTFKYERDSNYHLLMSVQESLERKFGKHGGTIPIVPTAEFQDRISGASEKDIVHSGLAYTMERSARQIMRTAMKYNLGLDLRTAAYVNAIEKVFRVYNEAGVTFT
# H22 = assay: Antiproliferative activity against mouse H22 cells assessed as inhibition of cell growth by measuring fold improvement in IC50 incubated for 5 days by EZMTT assay relative to control; type: functional; settings: time 5 day
# [3] = Clearance in ICR mouse at […], iv measured for 24 hrs by HPLC analysis; type: ADME, organism-based; settings: in vivo
# Homo sapiens [4] = organism: Homo sapiens; assay: Inhibition of biotinylated N-[6-[4-[5-[[2-(2-pyridyl)acetyl]amino]-1,3,4-thiadiazol-2-yl]butyl]pyridazin-3-yl]-2-[3-(trifluoromethoxy)phenyl]acetamide binding to human KGA K320A mutant by biomolecular interaction assay; settings: dose 0-3 µM
# [5] = biological target: T1, Glutaminase kidney isoform, mitochondrial (Homo sapiens) (UniProt O94925); assay: Inhibition of biotinylated N-[6-[4-[5-[[2-(2-pyridyl)acetyl]amino]-1,3,4-thiadiazol-2-yl]butyl]pyridazin-3-yl]-2-[3-(trifluoromethoxy)phenyl]acetamide binding to wild type human KGA at >300 nM by biomolecular interaction assay
# T1 sequence (whole entry): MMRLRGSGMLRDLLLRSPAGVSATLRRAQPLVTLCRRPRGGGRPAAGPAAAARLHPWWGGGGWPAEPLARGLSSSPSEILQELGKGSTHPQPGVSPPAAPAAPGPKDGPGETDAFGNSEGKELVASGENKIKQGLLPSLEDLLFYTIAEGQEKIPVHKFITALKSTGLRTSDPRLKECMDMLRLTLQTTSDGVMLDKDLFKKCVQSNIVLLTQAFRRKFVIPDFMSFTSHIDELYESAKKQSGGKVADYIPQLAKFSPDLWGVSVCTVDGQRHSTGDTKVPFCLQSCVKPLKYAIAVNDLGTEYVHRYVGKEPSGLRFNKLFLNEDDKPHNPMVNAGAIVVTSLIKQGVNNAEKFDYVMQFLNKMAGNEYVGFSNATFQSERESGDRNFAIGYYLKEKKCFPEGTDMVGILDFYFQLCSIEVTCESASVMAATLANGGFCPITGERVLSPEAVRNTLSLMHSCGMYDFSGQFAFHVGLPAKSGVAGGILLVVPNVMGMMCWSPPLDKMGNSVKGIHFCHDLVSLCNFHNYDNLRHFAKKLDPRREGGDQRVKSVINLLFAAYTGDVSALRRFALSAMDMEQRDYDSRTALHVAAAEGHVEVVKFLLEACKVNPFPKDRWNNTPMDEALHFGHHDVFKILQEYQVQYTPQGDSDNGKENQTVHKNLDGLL
# HCT-116 [6] = assay: Antiproliferative activity against human HCT-116 cells assessed as growth rate at 1 uM measured after 2 to 24 hrs by EZMTT assay (reference value: 100%); type: functional; settings: for growth at 1 µM: Homo sapiens, HCT-116, time 2-24 hrs, read-out: Activity
# HCT-116 [7] = assay: Antiproliferative activity against human HCT-116 cells assessed as growth rate at 10 uM measured after 2 to 24 hrs by EZMTT assay (reference value: 100%); type: functional; settings: for growth at 10 µM: Homo sapiens, HCT-116, time 2-24 hrs, read-out: Activity
# [8] = biological target: T2, Glutaminase kidney isoform, mitochondrial (Homo sapiens, UniProt O94925); assay: Binding affinity to wild type human KGA assessed as covalent bond formation by measuring dissociation constant by biomolecular interaction assay
# T2 sequence (O94925 whole entry): T1 sequence (whole entry)
# HCT-116 [9] = assay: Antiproliferative activity against human HCT-116 cells assessed as inhibition of cell growth by measuring fold improvement in IC50 incubated for 5 days by EZMTT assay relative to control; type: functional; settings: time 5 day
# A549 [10] = assay: Inhibition of colony formation in human A549 cells assessed as reduction in number and size of colonies incubated for 14 days by crystal violet staining based assay; type: functional, cell-based; settings: dose 1-5 µM, time 14.0 day
# [11] = Metabolic stability in mouse liver microsomes assessed as parent compound remaining measured for 2 hrs by HPLC analysis; type: ADME, Microsome; settings: read-out: Stability
# Summary of the method: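 Compound is incubated with mouse liver microsomes for 2 h. The parent level remaining is quantified by HPLC, with coumarin as the reference control.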
# HCT-116 [12] = assay: Antiproliferative activity against human HCT-116 cells assessed as growth rate at 3 uM measured after 2 to 24 hrs by EZMTT assay (reference value: 100%); type: functional; settings: for growth at 3 µM: Homo sapiens, HCT-116, time 2-24 hrs, read-out: Activity
# Homo sapiens [13] = organism: Homo sapiens; assay: Binding affinity to alanine residue of human KGA K320A mutant assessed as covalent bond formation
# A549 [14] = assay: Induction of ROS production in human A549 cells at 5 to 10 uM incubated for 12 hrs by dichlorodihydro-fluorescein diacetate probe based fluorescence microscopic analysis; type: functional, cell-based; settings: dose 5-10 µM
# [15] = Half life in ICR mouse at […], iv measured for 24 hrs by HPLC analysis; type: ADME, organism-based; settings: in vivo
# [16] = biological target: T2, Glutaminase kidney isoform, mitochondrial; assay: Inhibition of human KGA using glutamine as substrate preincubated for 0.5 hrs followed by substrate addition and measured after 4 hrs by EZMTT reagent based assay
# Homo sapiens [17] = organism: Homo sapiens; assay: Covalent inhibition of human KGA K320A mutant using glutamine as substrate at 10 uM preincubated for 0.5 hrs followed by substrate addition and measured after 4 hrs by EZMTT reagent based assay; settings: time 4.5 hrs
# Summary of the method: (§1)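 Human KGA, either wild-type or the K320A mutant, is pre-incubated with or without compound at 10 μM before the enzyme activity assay.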
# [18] = biological target: T1, Glutaminase kidney isoform, mitochondrial (Homo sapiens); assay: Covalent inhibition of wild type human KGA using glutamine as substrate at 10 uM preincubated for 0.5 hrs followed by substrate addition and measured after 4 hrs by EZMTT reagent based assay; settings: time 4.5 hrs; summary of the method: as §1
smiles,measurement,setting,value
C=CC(=O)Nc1ccc(CCCCc2nnc(NC(=O)Cc3ccccn3)s2)nn1,Stability,[1],Unstable
same,inhibition,[2],inactive
C=CC(=O)Nc1ccc(CCCCc2nnc(NC(=O)Cc3cc4ccccc4n3C)s2)nn1,Stability,[1],Unstable
same,inhibition,[2],inactive
O=C(/C=C/c1ccc2c(c1)OCO2)Nc1ccc(CCCCc2nnc(NC(=O)Cc3ccccn3)s2)nn1,fold change (FC),H22,30
same,clearance,[3],582 mL/min/kg
same,inhibition,Homo sapiens [4],Dose-Dependent Effect
same,inhibition,[5],Active
same,growth at 1 µM,HCT-116 [6],11.9%
same,growth at 10 µM,HCT-116 [7],6.1%
same,Kd,[8],≤ 0.001 nM
same,fold change (FC),HCT-116 [9],3
same,inhibition,A549 [10],Dose-Dependent Effect
same,remaining at 2 h,[11],83%
same,growth at 3 µM,HCT-116 [12],7.6%
same,Activity,Homo sapiens [13],inactive
same,Stability,[1],Stable
same,Activity,A549 [14],Active
same,half-life,[15],3.37 h
same,IC50,[16],28 nM
same,inhibition,Homo sapiens [17],inactive
same,inhibition,[18],100%
same,inhibition,[2],inactive
O=C(/C=C/c1ccc2c(c1)OCO2)Nc1ccc(CCCCc2nnc(NC(=O)Cc3ccccn3)[se]2)nn1,clearance,[3],327 mL/min/kg
same,inhibition,Homo sapiens [4],Dose-Dependent Effect
same,inhibition,[5],Active
same,growth at 1 µM,HCT-116 [6],14.3%
same,growth at 10 µM,HCT-116 [7],6.3%
same,Kd,[8],≤ 0.001 nM
same,inhibition,A549 [10],Dose-Dependent Effect
same,remaining at 2 h,[11],74%
same,growth at 3 µM,HCT-116 [12],6%
same,Activity,Homo sapiens [13],inactive
same,Stability,[1],Stable
same,Activity,A549 [14],Active
same,half-life,[15],4.89 h
same,IC50,[16],50 nM
same,inhibition,Homo sapiens [17],inactive
same,inhibition,[18],100%
same,inhibition,[2],inactive
O=c1ccc2ccccc2o1 [COUMARIN],remaining at 2 h,[11],61%
O=C(Cc1cccc(OC(F)(F)F)c1)Nc1ccc(CCCCc2nnc(NC(=O)Cc3ccccn3)s2)nn1,Activity,HCT-116 [6]; time 2-24 hrs,19.1%
same,Activity,HCT-116 [7]; time 2-24 hrs,14.1%
same,Activity,HCT-116 [12]; time 2-24 hrs,17%
same,inhibition,[2],inactive
C=C(C(=O)Nc1ccc(CCCCc2nnc(NC(=O)Cc3ccccn3)[se]2)nn1)c1cccc(OC(F)(F)F)c1,Stability,[1],Unstable
same,inhibition,[2],inactive
C=CC(=O)Nc1ccc(CCCCc2nnc(NC(=O)Cc3ccccn3)[se]2)nn1,Stability,[1],Unstable
same,inhibition,[2],inactive
O=C(/C=C/c1cc(F)ccc1F)Nc1ccc(CCCCc2nnc(NC(=O)Cc3ccccn3)[se]2)nn1,Stability,[1],Unstable
same,inhibition,[2],inactive
